Experimental data published in ChEMBL document CHEMBL6092224, “The Discovery and Preclinical Profile of ALG-000184, a Prodrug of the Potent Hepatitis B Virus Capsid Assembly Modulator ALG-001075” (J Med Chem, 2024).

Legend:
[1] = Toxicity in C57BL/6 mouse infected with AAV-Hepatitis B virus assessed as change in body weight at 15 to 50 mg/kg, po qd for 56 days followed by induction of compound washout period for 14 days; assay type: organism-based; conditions: in vivo, 1680 h, dose 15-50 mg/kg, time 70 day
[2] = Half life in C57BL/6J mouse at 5 mg/kg, po by LC-MS/MS analysis; assay type: ADME, organism-based; conditions: in vivo
Outline: (§1)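 Single dose to fasted male C57BL6 mice, Sprague-Dawley rats, beagle dogs and cynomolgus monkeys, either IV at 1 mg/kg or PO as a solution at 5 mg/kg, in 80% PEG 400 in water. Plasma concentrations were measured by LC-MS/MS. PK parameters come from noncompartmental analysis using nominal doses and nominal sampling times.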

[3] = Half life in Cynomolgous monkey at 5 mg/kg, po by LC-MS/MS analysis; assay type: ADME, organism-based, Macaca fascicularis; conditions: cynomolgus monkey, in vivo; outline: as §1
[4] = Oral bioavailability in Sprague-Dawley rat at 5 mg/kg by LC-MS/MS analysis; assay type: ADME, organism-based; conditions: in vivo
Outline: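 Fasted male C57BL6 mice, Sprague–Dawley rats, beagle dogs, cynomolgus monkeys; single IV dose 1 mg/kg or PO solution 5 mg/kg in 80% PEG 400 in water; plasma concentrations measured, noncompartmental analysis with nominal doses and times; F from PO vs IV AUC.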

Bile salt export pump = Bile salt export pump (Homo sapiens, UniProt O95342); experiment: Inhibition of BSEP (unknown origin) transfected in HEK293 cells; assay type: cell-based
Hepatitis B virus [5] = experiment: Antiviral activity against HBV infected in human primary hepatocyte cells assessed as decrease in HBV RNA production pre-infected cells with virus followed by compound treatment for 3 days and subsequent replacement of medium with compound measured after 4 days by qPCR analysis; assay type: functional, organism-based
[6] = Half life in Cynomolgous monkey at 1 mg/kg, iv by LC-MS/MS analysis; assay type: ADME, organism-based, Macaca fascicularis; conditions: cynomolgus monkey, in vivo; outline: as §1
[7] = Volume of distribution at steady state in C57BL/6J mouse at 1 mg/kg, iv by LC-MS/MS analysis; assay type: ADME, organism-based; conditions: in vivo, read-out: Vdss
Outline: (§2)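 Fasted males (C57BL6 mice, Sprague−Dawley rats, beagle dogs, cynomolgus monkeys) given a single IV dose of 1 mg/kg in 80% PEG 400 in water. Plasma concentrations measured by LC-MS/MS. Vss derived by noncompartmental analysis using nominal dose and nominal sampling times.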

Hepatitis B virus [8] = experiment: Antiviral activity against AAV-Hepatitis B virus infected in C57BL/6 mouse assessed as reduction in baseline HBV DNA production at 15 mg/kg, po bid for 56 days followed by induction of compound washout period measured after 7 days; assay type: functional; conditions: time 63 day
[9] = Plasma protein binding in dog at 1 uM incubated for 4 to 24 hrs by equilibrium dialysis method; assay type: ADME, cell-free, Canis lupus familiaris; conditions: time 4-24 hrs, read-out: PPB (converted)
Outline: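 Rapid equilibrium dialysis in mouse, rat, dog, monkey or human plasma for 4 or 24 h; test concentrations 1, […].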

[10] = Metabolic stability in Cynomolgous monkey hepatocytes assessed as half life at 1 uM incubated upto 180 mins; conditions: cynomolgus monkey
[11] = Tmax in Cynomolgous monkey at 5 mg/kg, po by LC-MS/MS analysis; assay type: ADME, organism-based, Macaca fascicularis; conditions: cynomolgus monkey, in vivo
Outline: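 Fasted males (C57BL6 mice, Sprague−Dawley rats, beagle dogs, cynomolgus monkeys) given a single oral solution dose of 5 mg/kg in 80% PEG 400 in water. Plasma sampled over time, analysed by LC-MS/MS. Noncompartmental analysis used nominal doses and nominal sampling times.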

[12] = Volume of distribution at steady state in Cynomolgous monkey at 1 mg/kg, iv by LC-MS/MS analysis; assay type: ADME, organism-based, Macaca fascicularis; conditions: cynomolgus monkey, in vivo, read-out: Vdss; outline: as §2
[13] = Ratio of drug concentration in blood to plasma in Cynomolgous monkey at 5 uM incubated for 60 mins; assay type: ADME, cell-free, Macaca fascicularis; conditions: cynomolgus monkey
Outline: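 Compound at 5 μM in whole blood of each species, 37 ± 1 °C for 60 min; blood-to-plasma ratio and red blood cell partitioning determined.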

[14] = Stability in simulated intestinal fluid for >24 hrs; assay type: physicochemical; conditions: simulated gi fluid
Outline: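 Stability tested in simulated gastric fluid containing pepsin and simulated intestinal fluid containing pancreatin.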

Bile salt export pump, sequence (O95342 whole entry): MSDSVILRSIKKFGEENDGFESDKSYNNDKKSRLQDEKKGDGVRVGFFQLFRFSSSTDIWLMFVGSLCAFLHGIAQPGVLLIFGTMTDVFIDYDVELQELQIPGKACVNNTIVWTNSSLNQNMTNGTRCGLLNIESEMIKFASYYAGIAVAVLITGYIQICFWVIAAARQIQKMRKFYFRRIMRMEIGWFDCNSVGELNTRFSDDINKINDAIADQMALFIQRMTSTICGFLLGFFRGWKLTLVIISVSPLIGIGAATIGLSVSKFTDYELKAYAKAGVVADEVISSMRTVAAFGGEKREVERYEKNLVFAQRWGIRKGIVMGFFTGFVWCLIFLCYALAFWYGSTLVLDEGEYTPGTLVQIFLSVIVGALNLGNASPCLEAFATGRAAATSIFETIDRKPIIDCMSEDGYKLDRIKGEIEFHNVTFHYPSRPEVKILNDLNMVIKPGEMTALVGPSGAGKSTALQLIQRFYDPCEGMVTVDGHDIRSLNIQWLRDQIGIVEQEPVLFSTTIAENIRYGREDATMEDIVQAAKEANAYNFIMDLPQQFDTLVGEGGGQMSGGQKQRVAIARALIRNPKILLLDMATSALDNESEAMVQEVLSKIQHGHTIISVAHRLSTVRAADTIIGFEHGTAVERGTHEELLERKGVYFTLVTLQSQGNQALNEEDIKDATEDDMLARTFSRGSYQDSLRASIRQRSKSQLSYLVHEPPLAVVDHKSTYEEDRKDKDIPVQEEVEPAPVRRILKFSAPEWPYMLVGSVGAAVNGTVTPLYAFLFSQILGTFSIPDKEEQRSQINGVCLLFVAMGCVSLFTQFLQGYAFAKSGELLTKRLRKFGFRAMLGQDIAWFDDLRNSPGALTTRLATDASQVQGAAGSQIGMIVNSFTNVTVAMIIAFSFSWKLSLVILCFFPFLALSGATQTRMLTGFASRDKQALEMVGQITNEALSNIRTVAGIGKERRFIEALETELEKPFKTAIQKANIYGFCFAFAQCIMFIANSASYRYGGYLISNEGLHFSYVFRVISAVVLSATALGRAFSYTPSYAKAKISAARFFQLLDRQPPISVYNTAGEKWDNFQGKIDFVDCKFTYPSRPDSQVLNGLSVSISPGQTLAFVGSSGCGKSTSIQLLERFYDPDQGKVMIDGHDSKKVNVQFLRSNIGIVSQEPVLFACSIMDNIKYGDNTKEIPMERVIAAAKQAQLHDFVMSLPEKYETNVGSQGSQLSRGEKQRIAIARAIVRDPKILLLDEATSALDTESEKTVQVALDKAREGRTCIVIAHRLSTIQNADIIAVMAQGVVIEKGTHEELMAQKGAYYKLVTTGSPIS

C#CC1(NC(=O)C(=O)c2c(C)c(C(=O)Nc3ccc(F)c(C#N)c3)n(C)c2C)COC1
Activity [1]: Non-toxic | half-life [2]: 1.55 h | half-life [3]: 14.4 h | bioavailability [4]: 62.8% | IC50 (Bile salt export pump): > 11800 nM | EC50 (Hepatitis B virus [5]): 54.7 nM | half-life [6]: 1.85 h | Vd [7]: 1 L/kg | Activity (Hepatitis B virus [8]): -2.16 log10IU/ml | fraction unbound at 1 µM [9]: 0.286 | half-life at 1 µM [10]: > 6 h | Tmax [11]: 1.17 h | Vd [12]: 0.89 L/kg | blood plasma ratio at 1 h, 5 µM [13]: 0.83

C#CC1(N(COP(=O)([O-])[O-])C(=O)C(=O)c2c(C)c(C(=O)Nc3ccc(F)c(C#N)c3)n(C)c2C)COC1.[Na+].[Na+]
Stability [14]: Stable
